Experiments:
Rattus norvegicus [1] = test: Compound was tested for intestinal Ulcerogenic effect in rats, activity expressed as lesion score at a dose of 10 mg/kg; type: functional
Summary of the method: (§1)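 Normal fed rats were gavaged once daily for three consecutive days at 10–300 mg/kg and killed 24 h after the last dose. Intestines were examined for ulcers, recording incidence per group of 8 and a lesion score (±SE).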

Rattus norvegicus [2] = test: Compound was tested in vivo for antiinflammatory activity against chronic adjuvant arthritic rat by prophylactic inhibition 2 degree paw after peroral administration of 36 mg/kg of dose; conditions: po
Rattus norvegicus [3] = test: Compound was tested for intestinal Ulcerogenic effect in rats, activity expressed as lesion score at a dose of 30 mg/kg; type: functional; summary of the method: as §1
Rattus norvegicus [4] = test: Compound was tested for intestinal Ulcerogenic effect in rats, activity expressed as ulcer incidence at a dose of 300 mg/kg; type: functional; summary of the method: as §1
Rattus norvegicus [5] = test: Compound was tested for intestinal Ulcerogenic effect in rats, activity expressed as ulcer incidence at a dose of 100 mg/kg; type: functional; summary of the method: as §1
[6] = Plasma level data at a dose of 36 mg/kg, iv after 4 hr; type: ADME, organism-based; design: dose 36 mg/kg, route intravenous; conditions: read-out: Plasma level
Summary of the method: (§2)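 Male Lewis rats get a single iv or oral dose of the sodium salt, suspended in 0.4% (w/v) methyl cellulose. Plasma drug levels are measured by HPLC at the timed points and given as mean ± SD, n = 3.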

Rattus norvegicus [7] = test: Compound was tested in vivo for antiinflammatory activity against chronic adjuvant arthritic rat by prophylactic inhibition 1 degree paw after peroral administration of 36 mg/kg of dose; conditions: po
Rattus norvegicus [8] = test: Compound was tested for gastric Ulcerogenic effect in rats, activity expressed as lesion length at a dose of 10 mg/kg
Rattus norvegicus [9] = test: Compound was tested for intestinal Ulcerogenic effect in rats, activity expressed as lesion score at a dose of 100 mg/kg; type: functional; summary of the method: as §1
Rattus norvegicus [10] = test: Compound was tested for intestinal Ulcerogenic effect in rats, activity expressed as ulcer incidence at a dose of 10 mg/kg; type: functional; summary of the method: as §1
Rattus norvegicus [11] = test: Compound was tested for intestinal Ulcerogenic effect in rats at a dose of 100 mg/kg; type: functional; summary of the method: as §1
Rattus norvegicus [12] = test: Compound was tested for gastric Ulcerogenic effect in rats, activity expressed as lesion length at a dose of 100 mg/kg
Rattus norvegicus [13] = test: Antiinflammatory activity against collagen II arthritis in rats, activity% inhibition in injected paw edema; type: functional; design: concentration or dose not given beside the values
Summary of the method: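 Rats immunised with bovine articular-cartilage type II collagen (dissolved in 0.01 M AcOH for 24 h at 4 °C, dialysed against saline) mixed in equal volume with incomplete Freund's adjuvant. Paws were examined weekly for 7 weeks. An animal counted as arthritic at Δ paw volume ≥8.0 (injected paw) or ≥4.0 (noninjected paw). Bone lesions were scored on lateral-projection foot radiographs. 16 rats/group.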

[14] = Plasma level data at a dose of 36 mg/kg, iv after 12 hr; type: ADME, organism-based; design: dose 36 mg/kg, route intravenous; conditions: read-out: Plasma level; summary of the method: as §2
Rattus norvegicus [15] = test: Compound was tested for intestinal Ulcerogenic effect in rats, activity expressed as ulcer incidence at a dose of 30 mg/kg; type: functional; summary of the method: as §1
Rattus norvegicus [16] = test: Compound was tested for gastric Ulcerogenic effect in rats, activity expressed as lesion length at a dose of 30 mg/kg
Rattus norvegicus [17] = test: Compound was tested in vivo for antiinflammatory activity against chronic adjuvant arthritic rat by therapeutic inhibition 1 degree paw after peroral administration of 10 mg/kg of dose; type: functional; conditions: route oral
Rattus norvegicus [18] = test: Compound was tested in vivo for antiinflammatory activity against chronic adjuvant arthritic rat by therapeutic inhibition 2 degree paw after peroral administration of 30 mg/kg of dose; type: functional; conditions: route oral
Rattus norvegicus [19] = test: Compound was tested in vivo for antiinflammatory activity against chronic adjuvant arthritic rat by therapeutic inhibition 2 degree paw after peroral administration of 3.3 mg/kg of dose; type: functional; conditions: route oral
Rattus norvegicus [20] = test: Compound was tested for intestinal Ulcerogenic effect in rats at a dose of 30 mg/kg; type: functional; summary of the method: as §1
Cyclooxygenase = molecular target: T1, Cyclooxygenase (Rattus norvegicus, UniProt P35355+Q63921); test: In vitro inhibitory activity against Prostaglandin G/H synthase in rat neutrophils
T1 sequence (P35355 whole entry): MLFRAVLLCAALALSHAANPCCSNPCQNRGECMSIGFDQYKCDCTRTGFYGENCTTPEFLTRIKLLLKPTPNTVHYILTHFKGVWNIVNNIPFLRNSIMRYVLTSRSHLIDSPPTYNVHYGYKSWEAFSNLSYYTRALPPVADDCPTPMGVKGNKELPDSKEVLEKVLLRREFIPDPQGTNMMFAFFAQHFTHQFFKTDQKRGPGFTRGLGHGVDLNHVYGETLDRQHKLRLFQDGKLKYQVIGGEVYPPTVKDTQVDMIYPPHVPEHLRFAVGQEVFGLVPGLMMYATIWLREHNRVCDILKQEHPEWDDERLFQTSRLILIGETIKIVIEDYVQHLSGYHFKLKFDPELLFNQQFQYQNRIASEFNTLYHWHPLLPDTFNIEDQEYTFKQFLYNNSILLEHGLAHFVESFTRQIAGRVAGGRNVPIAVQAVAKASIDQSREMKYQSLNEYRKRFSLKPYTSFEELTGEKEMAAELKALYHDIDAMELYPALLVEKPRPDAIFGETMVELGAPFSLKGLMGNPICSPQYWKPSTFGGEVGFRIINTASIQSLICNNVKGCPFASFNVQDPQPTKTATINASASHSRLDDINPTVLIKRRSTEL
T1 sequence (Q63921 whole entry): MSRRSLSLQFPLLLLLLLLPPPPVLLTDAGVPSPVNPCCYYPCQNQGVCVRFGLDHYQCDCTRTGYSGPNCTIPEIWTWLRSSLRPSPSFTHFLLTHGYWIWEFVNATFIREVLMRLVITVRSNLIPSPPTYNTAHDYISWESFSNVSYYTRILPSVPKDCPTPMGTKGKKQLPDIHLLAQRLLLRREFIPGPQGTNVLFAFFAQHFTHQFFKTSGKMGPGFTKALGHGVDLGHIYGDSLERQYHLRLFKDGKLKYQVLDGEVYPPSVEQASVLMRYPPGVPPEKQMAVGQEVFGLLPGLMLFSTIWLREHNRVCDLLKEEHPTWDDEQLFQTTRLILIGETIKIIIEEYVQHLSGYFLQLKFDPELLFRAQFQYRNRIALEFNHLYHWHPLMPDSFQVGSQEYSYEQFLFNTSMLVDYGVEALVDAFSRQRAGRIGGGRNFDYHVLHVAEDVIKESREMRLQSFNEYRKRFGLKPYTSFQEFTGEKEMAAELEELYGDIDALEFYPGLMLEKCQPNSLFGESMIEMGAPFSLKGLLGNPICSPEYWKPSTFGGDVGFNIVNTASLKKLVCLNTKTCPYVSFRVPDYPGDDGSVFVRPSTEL

Rattus norvegicus [21] = test: Compound was tested for intestinal ulcerogenic effect in rats at a dose of 10 mg/kg; type: functional; summary of the method: as §1
[22] = Plasma level data at a dose of 20mg/kg, po after 0.5 hr; type: ADME, organism-based; conditions: read-out: Plasma level; summary of the method: as §2
Rattus norvegicus [23] = test: Compound was tested in vivo for antiinflammatory activity against chronic adjuvant arthritic rat by therapeutic inhibition 2 degree paw after peroral administration of 3 mg/kg of dose; type: functional; conditions: route oral

IC50 (Cyclooxygenase) [µM]	Structure (SMILES)	Lesion length (Rattus norvegicus [1]) [mm rat-1]	inhibition in vivo at 36 mg/kg (Rattus norvegicus [2]) [%]	Lesion score (Rattus norvegicus [3]) [mm rat-1]	Ulcer incidence (Rattus norvegicus [5]) [number/group]	inhibition in vivo at 36 mg/kg (Rattus norvegicus [7]) [%]	Length (Rattus norvegicus [8]) [mm rat-1]	Lesion length (Rattus norvegicus [9]) [mm rat-1]	Ulcer incidence (Rattus norvegicus [10]) [number/group]	Ulcer incidence (Rattus norvegicus [11]) [number/group]	Length (Rattus norvegicus [12]) [mm rat-1]	Inhibition (Rattus norvegicus [13]) [%]	Ulcer incidence (Rattus norvegicus [15]) [number/group]	Length (Rattus norvegicus [16]) [mm rat-1]	inhibition in vivo at 10 mg/kg (Rattus norvegicus [17]) [%]	inhibition in vivo at 30 mg/kg (Rattus norvegicus [18]) [%]	inhibition in vivo at 3.3 mg/kg (Rattus norvegicus [19]) [%]	Ulcer incidence (Rattus norvegicus [20]) [number/group]	also measured
–	CCCc1c(O)n(Cc2ccc(F)cc2)c2nc3c(c(=O)n(C)c(=O)n3C)n2c1=O	0	67	0	0	60	0	0	0	0	0.2	38.2	0	0	–	–	–	–	Ulcer incidence (Rattus norvegicus [4]): 0 number/group; concentration at 4 h [6]: 72.4 µg/mL; concentration at 12 h [14]: 88.3 µg/mL
4.2	CC(C)=CCc1c(O)n(Cc2ccc(F)cc2)c2nc3c(c(=O)n(C)c(=O)n3C)n2c1=O	–	69	–	–	44	–	–	–	–	–	53.9	–	–	38	87	43	0	Ulcer incidence (Rattus norvegicus [21]): 0 number/group
2	CC(C)=CCc1c(O)n(Cc2ccccc2)c2nc3c(c(=O)n(C)c(=O)n3C)n2c1=O	0	–	0	1	–	0	0.1	0	1	1	–	0	0	54	83	42	0	concentration at 0.5 h [22]: 10.8 µg/mL; inhibition in vivo at 3 mg/kg (Rattus norvegicus [23]): 51%

Source: ChEMBL document CHEMBL1123282, “Antiinflammatory activity of substituted 6-hydroxypyrimido[2,1-f]purine-2,4,8(1H,3H,9H)-triones. Atypical nonsteroidal antiinflammatory agents” (J Med Chem, 1986)
